Results published in publication PMC2857698 (Biochemistry, 2010).

Columns and labels:
EH domain of EHD1 = experiment: ITC of NPF peptides binding to EHD1 EH; set-up: species or system mouse; details: for Ka / TΔS / ΔG / ΔH / ΔS: 25 mM MOPS pH 7.0, 1 mM CaCl2
How it was run: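 Mouse EHD1 EH domain (V437–E534) expressed as a GST fusion, purified on glutathione resin and thrombin-cleaved on beads. Protein and peptides were dialysed at 4°C against 25 mM MOPS pH 7.0, 1 mM CaCl2, with KCl varied where applicable. ITC was run at 20°C unless stated (5–25°C), with 50–200 μM protein in the cell and peptide titrant 10-fold higher. Single-site fit gave Ka, n and ΔH; ΔG = −RTlnKa, and TΔS came from ΔG = ΔH − TΔS.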

Eps15 EH2 = experiment: ITC of Rsn5-NPF1 with Eps15 EH2; assay type: binding; details: protein concentration in the ITC cell increased to 0.5 mM

With Ac-GPSLNPFDEED-NH2 [Rsn5-NPF1] the “fold higher affinity than Rfp2-NPF2” value (EH domain of EHD1; ITC, EHD1 EH) was 100 fold, the Ka (EH domain of EHD1; ITC, 5.0 °C) was 2.03e+06 M⁻¹ and the TΔS (EH domain of EHD1; ITC, 5.0 °C) was -0.9542 kcal/mol. For the same substance, the ΔG (EH domain of EHD1; ITC, 5.0 °C) was -8.02 kcal/mol, the ΔH (EH domain of EHD1; ITC, 5.0 °C) was -8.986 kcal/mol and the ΔS (EH domain of EHD1; ITC, 5.0 °C) was −3.43 cal mol^−1 K^−1. It also gave a Ka (EH domain of EHD1; ITC, 10.0 °C) of 1.71e+06 M⁻¹, a TΔS (EH domain of EHD1; ITC, 10.0 °C) of -1.606 kcal/mol and a ΔG (EH domain of EHD1; ITC, 10.0 °C) of -8.068 kcal/mol. The ΔH (EH domain of EHD1; ITC, 10.0 °C) was -9.684 kcal/mol, the ΔS (EH domain of EHD1; ITC, 10.0 °C) was −5.67 cal mol^−1 K^−1 and the Ka (EH domain of EHD1; ITC, 15.0 °C) was 1.1e+06 M⁻¹. The TΔS (EH domain of EHD1; ITC, 15.0 °C) was -2.467 kcal/mol, the ΔG (EH domain of EHD1; ITC, 15.0 °C) was -7.958 kcal/mol and the ΔH (EH domain of EHD1; ITC, 15.0 °C) was -10.44 kcal/mol. For the same substance, the ΔS (EH domain of EHD1; ITC, 15.0 °C) was −8.56 cal mol^−1 K^−1, the Ka (EH domain of EHD1; ITC, 20.0 °C) was 814000 M⁻¹ and the TΔS (EH domain of EHD1; ITC, 20.0 °C) was -3.401 kcal/mol. It also gave a ΔG (EH domain of EHD1; ITC, 20.0 °C) of -7.921 kcal/mol, a ΔH (EH domain of EHD1; ITC, 20.0 °C) of -11.33 kcal/mol and a ΔS (EH domain of EHD1; ITC, 20.0 °C) of −11.6 cal mol^−1 K^−1. For the same substance, the Ka (EH domain of EHD1; ITC, 20 °C, KCl 25.0 mM) was 302000 M⁻¹, the TΔS (EH domain of EHD1; ITC, 20 °C, KCl 25.0 mM) was -3.079 kcal/mol and the ΔH (EH domain of EHD1; ITC, 20 °C, KCl 25.0 mM) was -10.42 kcal/mol. The ΔS (EH domain of EHD1; ITC, 20 °C, KCl 25.0 mM) was −10.5 cal mol^−1 K^−1, the Ka (EH domain of EHD1; ITC, 20 °C, KCl 50.0 mM) was 168000 M⁻¹ and the TΔS (EH domain of EHD1; ITC, 20 °C, KCl 50.0 mM) was -3.401 kcal/mol. It also gave a ΔG (EH domain of EHD1; ITC, 20 °C, KCl 50.0 mM) of -7.002 kcal/mol, a ΔH (EH domain of EHD1; ITC, 20 °C, KCl 50.0 mM) of -10.42 kcal/mol and a ΔS (EH domain of EHD1; ITC, 20 °C, KCl 50.0 mM) of −11.6 cal mol^−1 K^−1. For the same substance, the Ka (EH domain of EHD1; ITC, 20 °C, KCl 75.0 mM) was 115000 M⁻¹, the TΔS (EH domain of EHD1; ITC, 20 °C, KCl 75.0 mM) was -3.548 kcal/mol and the ΔG (EH domain of EHD1; ITC, 20 °C, KCl 75.0 mM) was -6.782 kcal/mol. It also gave a ΔH (EH domain of EHD1; ITC, 20 °C, KCl 75.0 mM) of -10.34 kcal/mol, a ΔS (EH domain of EHD1; ITC, 20 °C, KCl 75.0 mM) of −12.1 cal mol^−1 K^−1 and a Ka (EH domain of EHD1; ITC, 20 °C, KCl 100.0 mM) of 86500 M⁻¹. It also gave a TΔS (EH domain of EHD1; ITC, 20 °C, KCl 100.0 mM) of -4.251 kcal/mol, a ΔG (EH domain of EHD1; ITC, 20 °C, KCl 100.0 mM) of -6.616 kcal/mol and a ΔH (EH domain of EHD1; ITC, 20 °C, KCl 100.0 mM) of -10.88 kcal/mol. For the same substance, the ΔS (EH domain of EHD1; ITC, 20 °C, KCl 100.0 mM) was −14.5 cal mol^−1 K^−1, the Ka (EH domain of EHD1; ITC, 20 °C, KCl 125.0 mM) was 65000 M⁻¹ and the TΔS (EH domain of EHD1; ITC, 20 °C, KCl 125.0 mM) was -4.046 kcal/mol. For the same substance, the ΔG (EH domain of EHD1; ITC, 20 °C, KCl 125.0 mM) was -6.45 kcal/mol, the ΔH (EH domain of EHD1; ITC, 20 °C, KCl 125.0 mM) was -10.5 kcal/mol and the ΔS (EH domain of EHD1; ITC, 20 °C, KCl 125.0 mM) was −13.8 cal mol^−1 K^−1. The Ka (EH domain of EHD1; ITC, 20 °C, KCl 150.0 mM) was 53000 M⁻¹, the TΔS (EH domain of EHD1; ITC, 20 °C, KCl 150.0 mM) was -4.163 kcal/mol and the ΔG (EH domain of EHD1; ITC, 20 °C, KCl 150.0 mM) was -6.331 kcal/mol. It also gave a ΔH (EH domain of EHD1; ITC, 20 °C, KCl 150.0 mM) of -10.5 kcal/mol, a ΔS (EH domain of EHD1; ITC, 20 °C, KCl 150.0 mM) of −14.2 cal mol^−1 K^−1 and a Ka (EH domain of EHD1; ITC, 20 °C, KCl 300.0 mM) of 24800 M⁻¹. The TΔS (EH domain of EHD1; ITC, 20 °C, KCl 300.0 mM) was -4.369 kcal/mol, the ΔG (EH domain of EHD1; ITC, 20 °C, KCl 300.0 mM) was -5.889 kcal/mol and the ΔH (EH domain of EHD1; ITC, 20 °C, KCl 300.0 mM) was -10.26 kcal/mol. The ΔS (EH domain of EHD1; ITC, 20 °C, KCl 300.0 mM) was −14.9 cal mol^−1 K^−1, the Ka (EH domain of EHD1; ITC, 20 °C, KCl 450.0 mM) was 17800 M⁻¹ and the TΔS (EH domain of EHD1; ITC, 20 °C, KCl 450.0 mM) was -4.721 kcal/mol. For the same substance, the ΔG (EH domain of EHD1; ITC, 20 °C, KCl 450.0 mM) was -5.696 kcal/mol, the ΔH (EH domain of EHD1; ITC, 20 °C, KCl 450.0 mM) was -10.43 kcal/mol and the ΔS (EH domain of EHD1; ITC, 20 °C, KCl 450.0 mM) was −16.1 cal mol^−1 K^−1. For the same substance, the Ka (EH domain of EHD1; ITC, 25.0 °C) was 606000 M⁻¹, the TΔS (EH domain of EHD1; ITC, 25.0 °C) was -4.056 kcal/mol and the ΔG (EH domain of EHD1; ITC, 25.0 °C) was -7.881 kcal/mol. The ΔH (EH domain of EHD1; ITC, 25.0 °C) was -11.94 kcal/mol, the ΔS (EH domain of EHD1; ITC, 25.0 °C) was −13.6 cal mol^−1 K^−1 and the “non-electrostatic ΔG” value (EH domain of EHD1; from (Ka)ne, 20°C) was -5.2 kcal/mol. The “ΔCp (change in heat capacity upon binding)” value (EH domain of EHD1; from response of ΔH to temperature, 5 to 25°, ITC) was −150 cal mol^−1 K^−1 and the “interaction detected by ITC” value (Eps15 EH2) was “unable to detect any interaction”.
